Measured values reported in ChEMBL document CHEMBL1811814, “Synthesis and evaluation of indole, pyrazole, chromone and pyrimidine based conjugates for tumor growth inhibitory activities--development of highly efficacious cytotoxic agents” (Eur J Med Chem, 2010).

Assays:
Assay type in all cases: functional
Parameters in all cases: scale not given: the % may be the effect or the level left
HL-60(TB) = experiment: Growth inhibition of human HL-60(TB) cells assessed tumor cell growth at 10^-5 M
Outline: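 HL-60(TB), part of the 60-line panel, tested at a single concentration of 10^-5 M. The read-out is percent tumor cell growth relative to untreated growth.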

K562 = experiment: Growth inhibition of human K562 cells assessed tumor cell growth at 10^-5 M
Outline: (§1)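 NCI 60-human-tumor-cell-line panel screen. Each compound was tested at a single concentration of 10^-5 M, and percent growth of tumor cells was recorded for each cell line. Growth inhibition was expressed from these percent-growth values.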

MOLT-4 = experiment: Growth inhibition of human MOLT4 cells assessed tumor cell growth at 10^-5 M; outline: as §1
[1] = Growth inhibition of human […] cells assessed tumor cell growth at 10^-5 M; outline: as §1
SR = experiment: Growth inhibition of human SR cells assessed tumor cell growth at 10^-5 M
Outline: (§2)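 Single-dose screen at 10^-5 M across the 60 human tumor cell line panel, run to NCI standards. The value is the percent growth of each cell line in the presence of compound. Compounds active at this dose moved on to five-concentration testing (10^-4 to 10^-8 M).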

A549 = experiment: Growth inhibition of human A549 cells assessed tumor cell growth at 10^-5 M; outline: as §1
EKVX = experiment: Growth inhibition of human EKVX cells assessed tumor cell growth at 10^-5 M; outline: as §1
HOP-62 = experiment: Growth inhibition of human HOP62 cells assessed tumor cell growth at 10^-5 M; outline: as §1
NCI-H23 = experiment: Growth inhibition of human NCI-H23 cells assessed tumor cell growth at 10^-5 M; outline: as §1
NCI-H322M = experiment: Growth inhibition of human NCI-H322M cells assessed tumor cell growth at 10^-5 M; outline: as §1
NCI-H460 = experiment: Growth inhibition of human NCI-H460 cells assessed tumor cell growth at 10^-5 M; outline: as §1
NCI-H522 = experiment: Growth inhibition of human NCI-H522 cells assessed tumor cell growth at 10^-5 M; outline: as §1
COLO 205 = experiment: Growth inhibition of human COLO205 cells assessed tumor cell growth at 10^-5 M; outline: as §1
HCT-116 = experiment: Growth inhibition of human HCT116 cells assessed tumor cell growth at 10^-5 M; outline: as §1
HCT-15 = experiment: Growth inhibition of human HCT15 cells assessed tumor cell growth at 10^-5 M; outline: as §1
HT-29 = experiment: Growth inhibition of human HT-29 cells assessed tumor cell growth at 10^-5 M; outline: as §1
KM12 = experiment: Growth inhibition of human KM12 cells assessed tumor cell growth at 10^-5 M; outline: as §1
SW-620 = experiment: Growth inhibition of human SW620 cells assessed tumor cell growth at 10^-5 M; outline: as §2
SF-268 = experiment: Growth inhibition of human SF268 cells assessed tumor cell growth at 10^-5 M; outline: as §1
SF-295 = experiment: Growth inhibition of human SF295 cells assessed tumor cell growth at 10^-5 M; outline: as §1
SF-539 = experiment: Growth inhibition of human SF539 cells assessed tumor cell growth at 10^-5 M; outline: as §1
SNB-19 = experiment: Growth inhibition of human SNB19 cells assessed tumor cell growth at 10^-5 M; outline: as §2
SNB-75 = experiment: Growth inhibition of human SNB75 cells assessed tumor cell growth at 10^-5 M; outline: as §2
U-251 = experiment: Growth inhibition of human U251 cells assessed tumor cell growth at 10^-5 M; outline: as §2
LOX IMVI = experiment: Growth inhibition of human LOXIMVI cells assessed tumor cell growth at 10^-5 M; outline: as §1
Malme-3M = experiment: Growth inhibition of human MALME-3M cells assessed tumor cell growth at 10^-5 M; outline: as §1
M14 = experiment: Growth inhibition of human M14 cells assessed tumor cell growth at 10^-5 M; outline: as §1
MDA-MB-435 = experiment: Growth inhibition of human MDA-MB-435 cells assessed tumor cell growth at 10^-5 M; outline: as §1
SK-MEL-2 = experiment: Growth inhibition of human SK-MEL-2 cells assessed tumor cell growth at 10^-5 M; outline: as §1
SK-MEL-28 = experiment: Growth inhibition of human SK-MEL-28 cells assessed tumor cell growth at 10^-5 M; outline: as §1
SK-MEL-5 = experiment: Growth inhibition of human SK-MEL-5 cells assessed tumor cell growth at 10^-5 M; outline: as §1
UACC-62 = experiment: Growth inhibition of human UACC62 cells assessed tumor cell growth at 10^-5 M; outline: as §2
IGROV-1 = experiment: Growth inhibition of human IGROV1 cells assessed tumor cell growth at 10^-5 M; outline: as §1
OVCAR-3 = experiment: Growth inhibition of human OVCAR3 cells assessed tumor cell growth at 10^-5 M; outline: as §1
OVCAR-4 = experiment: Growth inhibition of human OVCAR4 cells assessed tumor cell growth at 10^-5 M; outline: as §1
OVCAR-5 = experiment: Growth inhibition of human OVCAR5 cells assessed tumor cell growth at 10^-5 M; outline: as §1
OVCAR-8 = experiment: Growth inhibition of human OVCAR8 cells assessed tumor cell growth at 10^-5 M; outline: as §1
NCI/ADR-RES = experiment: Growth inhibition of human NCI/ADR-RES cells assessed tumor cell growth at 10^-5 M; outline: as §1
SK-OV-3 = experiment: Growth inhibition of human SKOV3 cells assessed tumor cell growth at 10^-5 M; outline: as §1
786-0 = experiment: Growth inhibition of human 786-0 cells assessed tumor cell growth at 10^-5 M; outline: as §1
A498 = experiment: Growth inhibition of human A498 cells assessed tumor cell growth at 10^-5 M; outline: as §1
ACHN = experiment: Growth inhibition of human ACHN cells assessed tumor cell growth at 10^-5 M; outline: as §1
CAKI-1 = experiment: Growth inhibition of human Caki1 cells assessed tumor cell growth at 10^-5 M; outline: as §1
RXF 393 = experiment: Growth inhibition of human RXF393 cells assessed tumor cell growth at 10^-5 M; outline: as §1
SN12C = experiment: Growth inhibition of human SN12C cells assessed tumor cell growth at 10^-5 M; outline: as §1
TK-10 = experiment: Growth inhibition of human TK10 cells assessed tumor cell growth at 10^-5 M; outline: as §2
UO-31 = experiment: Growth inhibition of human UO31 cells assessed tumor cell growth at 10^-5 M; outline: as §2
PC-3 = experiment: Growth inhibition of human PC3 cells assessed tumor cell growth at 10^-5 M; outline: as §1
DU-145 = experiment: Growth inhibition of human DU145 cells assessed tumor cell growth at 10^-5 M; outline: as §1
MCF7 = experiment: Growth inhibition of human MCF7 cells assessed tumor cell growth at 10^-5 M; outline: as §1
MDA-MB-231 = experiment: Growth inhibition of human MDA-MB-231 cells assessed tumor cell growth at 10^-5 M; outline: as §1
[2] = Growth inhibition of human Hs 578T cells assessed tumor cell growth at 10^-5 M; outline: as §1
T47D = experiment: Growth inhibition of human T47D cells assessed tumor cell growth at 10^-5 M; outline: as §2
MDA-MB-468 = experiment: Growth inhibition of human MDA-MB-468 cells assessed tumor cell growth at 10^-5 M; outline: as §1
CCRF-CEM = experiment: Growth inhibition of human CCRF-CEM cells assessed tumor cell growth at 10^-5 M; outline: as §1
HOP-92 = experiment: Growth inhibition of human HOP92 cells assessed tumor cell growth at 10^-5 M; outline: as §1
NCI-H226 = experiment: Growth inhibition of human NCI-H226 cells assessed tumor cell growth at 10^-5 M; outline: as §1
HCC 2998 = experiment: Growth inhibition of human HCC2998 cells assessed tumor cell growth at 10^-5 M; outline: as §1
UACC-257 = experiment: Growth inhibition of human UACC257 cells assessed tumor cell growth at 10^-5 M; outline: as §2
BT-549 = experiment: Growth inhibition of human BT549 cells assessed tumor cell growth at 10^-5 M; outline: as §1

`O=C1/C(=C\c2cn(Cc3ccccc3)c3ccccc23)c2ccccc2N1Cc1ccccc1` showed an Activity (HL-60(TB)) of 103.6%, an Activity (K562) of 95.2% and an Activity (MOLT-4) of 98.9%. For the same compound, the Activity [1] was 76.9%, the Activity (SR) was 96.6% and the Activity (A549) was 81.6%. The Activity (EKVX) was 85.2%, the Activity (HOP-62) was 90.9% and the Activity (NCI-H23) was 88.6%. The Activity (NCI-H322M) was 103.8%, the Activity (NCI-H460) was 88.6% and the Activity (NCI-H522) was 31.8%. For the same compound, the Activity (COLO 205) was 89.8%, the Activity (HCT-116) was 64.7% and the Activity (HCT-15) was 77.7%. It also gave an Activity (HT-29) of 90%, an Activity (KM12) of 87.9% and an Activity (SW-620) of 97.1%. The Activity (SF-268) was 92.3%, the Activity (SF-295) was 108.8% and the Activity (SF-539) was 94.7%. The Activity (SNB-19) was 106.1%, the Activity (SNB-75) was 89.5% and the Activity (U-251) was 92.9%. For the same compound, the Activity (LOX IMVI) was 84%, the Activity (Malme-3M) was 121.4% and the Activity (M14) was 96.6%. The Activity (MDA-MB-435) was 110.5%, the Activity (SK-MEL-2) was 86.4% and the Activity (SK-MEL-28) was 104.8%. It also gave an Activity (SK-MEL-5) of 84.4%, an Activity (UACC-62) of 82.6% and an Activity (IGROV-1) of 66.8%. It also gave an Activity (OVCAR-3) of 84.3%, an Activity (OVCAR-4) of 84.4% and an Activity (OVCAR-5) of 106.7%. The Activity (OVCAR-8) was 88.9%, the Activity (NCI/ADR-RES) was 92% and the Activity (SK-OV-3) was 92.4%. It also gave an Activity (786-0) of 99.1%, an Activity (A498) of 96.6% and an Activity (ACHN) of 85.4%. The Activity (CAKI-1) was 72%, the Activity (RXF 393) was 73.5% and the Activity (SN12C) was 104%. The Activity (TK-10) was 85.3%, the Activity (UO-31) was 82.3% and the Activity (PC-3) was 80.8%. The Activity (DU-145) was 100.2%, the Activity (MCF7) was 3.6% and the Activity (MDA-MB-231) was 100.6%. For the same compound, the Activity [2] was 96%, the Activity (T47D) was 57% and the Activity (MDA-MB-468) was 46.6%.

In the case of `Cc1ccc(S(=O)(=O)n2cc(/C=C3\C(=O)Nc4ccccc43)c3ccccc32)cc1`, the Activity (CCRF-CEM) was 95.6%, the Activity (HL-60(TB)) was 100.6% and the Activity (K562) was 85%. The Activity (MOLT-4) was 95.7%, the Activity [1] was 80.7% and the Activity (A549) was 88.2%. The Activity (EKVX) was 93.8%, the Activity (HOP-62) was 98.5% and the Activity (HOP-92) was 67.4%. For the same compound, the Activity (NCI-H226) was 86.3%, the Activity (NCI-H23) was 89.8% and the Activity (NCI-H322M) was 106.5%. It also gave an Activity (NCI-H460) of 97.3%, an Activity (NCI-H522) of 111.2% and an Activity (COLO 205) of 54.4%. For the same compound, the Activity (HCC 2998) was 98.6%, the Activity (HCT-116) was 92.5% and the Activity (HCT-15) was 79.5%. For the same compound, the Activity (HT-29) was 104.5%, the Activity (KM12) was 97% and the Activity (SW-620) was 103%. It also gave an Activity (SF-268) of 88.4%, an Activity (SF-295) of 97.1% and an Activity (SF-539) of 93.1%. The Activity (SNB-19) was 85.2%, the Activity (SNB-75) was 73.4% and the Activity (U-251) was 86.4%. For the same compound, the Activity (LOX IMVI) was 82.7%, the Activity (Malme-3M) was 111% and the Activity (M14) was 96%. For the same compound, the Activity (MDA-MB-435) was 93.2%, the Activity (SK-MEL-2) was 86.6% and the Activity (SK-MEL-28) was 86.8%. It also gave an Activity (SK-MEL-5) of 84.9%, an Activity (UACC-257) of 84% and an Activity (UACC-62) of 64%. It also gave an Activity (IGROV-1) of 73%, an Activity (OVCAR-3) of 83.7% and an Activity (OVCAR-4) of 70.1%. The Activity (OVCAR-5) was 87.3%, the Activity (OVCAR-8) was 91.2% and the Activity (NCI/ADR-RES) was 92.1%. For the same compound, the Activity (SK-OV-3) was 99.1%, the Activity (786-0) was 99.7% and the Activity (A498) was 102%. The Activity (ACHN) was 82.2%, the Activity (CAKI-1) was 53.7% and the Activity (RXF 393) was 97.6%. It also gave an Activity (SN12C) of 88.3%, an Activity (TK-10) of 117.8% and an Activity (UO-31) of 60.9%. For the same compound, the Activity (PC-3) was 92.8%, the Activity (DU-145) was 101.5% and the Activity (MCF7) was 56.6%. It also gave an Activity (MDA-MB-231) of 66.4%, an Activity [2] of 92.2% and an Activity (BT-549) of 97.5%. It also gave an Activity (T47D) of 77.3% and an Activity (MDA-MB-468) of 117.2%.
